Consider 9 compounds from ChEMBL document CHEMBL3091314, “Synthesis, cytotoxic evaluation and molecular docking study of 2-alkylthio-4-(2,3,4-trimethoxyphenyl)-5-aryl-thiazoles as tubulin polymerization inhibitors” (Bioorg Med Chem, 2013).

Active and inactive are the calls of the source. The rule behind the calls is not given here.

The test system of data set [1] is NIH3T3. The data set is described as follows: Cytotoxicity against mouse NIH/3T3 cells after 48 hrs by MTT assay. The class given is cell-based. The conditions noted are these: NIH3T3, 48 h. In short, it runs like this: (§1)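 Cells grown in RPMI-1640 with 10% heat-inactivated FBS, penicillin and streptomycin, seeded at 8000–10,000 viable cells/well and left 48 h to attach. Exposed to 0.001–100 µM compound (DMSO final <0.1%) for 24 or 48 h depending on cell line. MTT (5 mg/ml in PBS) added for 4 h at 37 °C, formazan dissolved in DMSO, absorbance read at 550 nm against 690 nm. Triplicates; IC50 by nonlinear regression, mean ± SD.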

In data set [2] the test system is NIH3T3. The data set is described as follows: Cell cycle arrest in mouse NIH/3T3 cells assessed as accumulation at G0/G1 phase at 50 uM after 24 hrs using propidium iodide staining by flow cytometric analysis (reference value: 39.91%). Type of data set: cell-based. Conditions: nih3t3, 24 h. The method, boiled down: (§2)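 NIH-3T3 cells treated with 25 or 50 µM for 24 h. Collected by centrifugation, fixed in 75% ethanol at 4 °C for 0.5 h, then resuspended in PBS with 0.1% Triton X-100, 10 µg/mL propidium iodide and 100 µg/mL RNase A at 37 °C for 0.5 h. DNA content read on a FACSCalibur flow cytometer. CA-4 (0.05 µM) served as positive control.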
On the technique in general: In flow cytometry, cells or beads pass a laser one at a time.

Data set [3] has as its system NIH3T3. The data set is described as follows: Cell cycle arrest in mouse NIH/3T3 cells assessed as accumulation at S phase at 25 uM after 24 hrs using propidium iodide staining by flow cytometric analysis (reference value: 24.39%). Type of data set: cell-based. Conditions: nih3t3, 24 h. The method, boiled down: as §2
In another data set the test system is HT-29. The data set is described as follows: Cytotoxicity against human HT-29 cells after 48 hrs by MTT assay. The class given is functional, cell-based. The conditions noted are these: HT-29, 48 h. The method, boiled down: as §1
In general terms: Tetrazolium dyes change colour on reduction, which living cells bring about.

A further data set is filed under the species Ovis aries. The data set is described as follows: Inhibition of sheep brain tubulin polymerization at 10 uM after 15 mins. In short, it runs like this: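 Purified tubulin (12 µM) preincubated 15 min with compound at 10 µM final in PEM buffer (100 mM PIPES pH 6.9, 1 mM MgSO4, 1 mM EGTA), then cooled to 0 °C. GTP added to 1 mM final; assembly started by warming from 0 to 37 °C and followed by absorbance at 350 nm. Duplicate experiments; CA-4 as positive control.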

In data set [4] the test system is NIH3T3. The data set is described as follows: Cell cycle arrest in mouse NIH/3T3 cells assessed as accumulation at G0/G1 phase at 25 uM after 24 hrs using propidium iodide staining by flow cytometric analysis (reference value: 39.91%). Type of data set: cell-based. Conditions: nih3t3, 24 h. In short, it runs like this:
as §2

The test system of data set [5] is NIH3T3. The data set is described as follows: Cell cycle arrest in mouse NIH/3T3 cells assessed as accumulation at S phase at 50 uM after 24 hrs using propidium iodide staining by flow cytometric analysis (reference value: 24.39%). The class given is cell-based. The conditions noted are these: nih3t3, 24 h. In short, it runs like this:
as §2

The test system of data set [6] is NIH3T3. The data set is described as follows: Cell cycle arrest in mouse NIH/3T3 cells assessed as accumulation at G2/M phase at 25 uM after 24 hrs using propidium iodide staining by flow cytometric analysis (reference value: 35.70%). Type of data set: cell-based. The conditions noted are these: nih3t3, 24 h. In short, it runs like this:
as §2

A further data set has as its system MCF7. The data set is described as follows: Cytotoxicity against human MCF7 cells after 48 hrs by MTT assay. Type of data set: functional, cell-based. Conditions: MCF7, 48 h. In short, it runs like this: as §1
In another data set the test system is AGS. The data set is described as follows: Cytotoxicity against human AGS cells after 48 hrs by MTT assay. The class given is functional, cell-based. In short, it runs like this:
as §1

The subject of data set [7] is NIH3T3. The data set is described as follows: Cell cycle arrest in mouse NIH/3T3 cells assessed as accumulation at G2/M phase at 50 uM after 24 hrs using propidium iodide staining by flow cytometric analysis (reference value: 35.70%). The class given is cell-based. Conditions: nih3t3, 24 h. The method, boiled down:
as §2

`COc1ccc(-c2nc(SCc3ccccc3)sc2-c2ccc(Cl)cc2)c(OC)c1OC`: the IC50 (commonly the point on the concentration scale where inhibition reaches its midpoint) worked out at 20.5 µM in the data set with NIH3T3 [1], 8.9 µM in the data set on HT-29, 12.6 µM in the data set with MCF7 and 15.8 µM with AGS. The Activity is listed as 15.92% in the data set with NIH3T3 [2]; 28.12% in the data set with NIH3T3 [3]; 34.24% in the data set with NIH3T3 [4]; 26.67% in the data set with NIH3T3 [5]; 37.64% in the data set with NIH3T3 [6]; 57.41% with NIH3T3 [7]. The “tubulin polymerization inhibition (active/inactive)” value in the data set filed under Ovis aries is “Active”.
On to `COc1ccc(-c2nc(SCc3ccccc3)sc2-c2ccccc2)c(OC)c1OC`, for which the IC50 with NIH3T3 [1] worked out at 56.5 µM; in the data set on HT-29 it was 46 µM; with MCF7, 27.3 µM; in the data set with AGS it was 38.5 µM.
`COc1ccc(-c2nc(SCc3ccccc3)sc2-c2ccc([N+](=O)[O-])cc2)c(OC)c1OC`: the IC50 in the data set on NIH3T3 [1] turned out to be 16.3 µM; with HT-29 it was 33.8 µM; with MCF7, 11 µM; in the data set on AGS, 13.8 µM. Moreover, the “tubulin polymerization inhibition (active/inactive)” value in the data set filed under Ovis aries is “Active”.
As for `COc1ccc(-c2nc(SCc3ccccc3)sc2-c2ccc(F)cc2)c(OC)c1OC`, the IC50 with NIH3T3 [1] was found to be 41.5 µM; with HT-29, 18.5 µM; with MCF7, 18.5 µM; in the data set with AGS it was 18.1 µM. Besides, the “tubulin polymerization inhibition (active/inactive)” value in the data set listed under Ovis aries was “Active”.
With `COc1ccc(-c2nc(SC)sc2-c2ccc(Cl)cc2)c(OC)c1OC`, the values for the IC50 in the data set on NIH3T3 [1], in the data set on HT-29 and with AGS were 95.7 µM, > 100 µM and > 100 µM, respectively.
With `COc1ccc(/C=C\c2cc(OC)c(OC)c(OC)c2)cc1O` [COMBRETASTATIN A4], the IC50 with NIH3T3 [1] worked out at 0.097 µM; with HT-29, 1.58 µM; in the data set on MCF7 it was 0.67 µM; in the data set on AGS it was 0.064 µM. The “tubulin polymerization inhibition (active/inactive)” value in the data set filed under Ovis aries is “Active”.
As to `COc1ccc(-c2nc(SC)sc2-c2ccc(F)cc2)c(OC)c1OC`, the values for the IC50 in the data set with NIH3T3 [1], in the data set with HT-29 and with AGS were 42.1 µM, 80.3 µM and 97.8 µM, respectively.
In the case of `COc1ccc(-c2nc(SC)sc2-c2ccc([N+](=O)[O-])cc2)c(OC)c1OC`, the IC50 was > 100 µM in the data set on NIH3T3 [1], 45.3 µM in the data set with HT-29 and > 100 µM in the data set on AGS.
Consider `COc1ccc(-c2nc(SC)sc2-c2ccccc2)c(OC)c1OC`, for which the IC50 in the data set on NIH3T3 [1] turned out to be 22.1 µM; with HT-29, 77.9 µM; in the data set with AGS it was 27.2 µM.
